Test results: article PMC6426446 (Bioorganic & medicinal chemistry, 2010)
Entries after “also recorded” stand apart in the source; their conditions may differ.

Assays:
[1] = test system: CRL-2365 (brain glioblastoma); experiment: MTT assay CRL-2365; format: cell-based; settings: Homo sapiens, read-out: IC50 MTT assay CRL-2365
Method in brief: (§1)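 Standard MTT growth-inhibition assay with DMSO as vehicle. CRL-2365 and CRL-2366 were kept in DMEM; MCF-7, A549 and mouse 3LL in RPMI-1640. Both media carried 10% fetal bovine serum, penicillin G (100 U/mL) and streptomycin (100 μg/mL). MCF-10A breast cells were grown in Mammary Epithelial Growth Medium.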

[2] = test system: CRL-2366 (DNA repair deficient brain glioblastoma); experiment: MTT assay CRL-2366; format: cell-based; settings: Homo sapiens, read-out: IC50 MTT assay CRL-2366
Method in brief: as §1

[3] = test system: cultured human and mouse cell lines; experiment: MTT assay, all tested cell lines; format: cell-based
Method in brief: as §1

[4] = biological target: NADH-ubiquinone oxidoreductase (mitochondrial complex I) (Bos taurus, UniProt P03887+P17694+P42026); experiment: NADH-ubiquinone; format: biochemical, bovine; settings: compared with 12
NADH-ubiquinone oxidoreductase (mitochondrial complex I), sequence (P03887 whole entry): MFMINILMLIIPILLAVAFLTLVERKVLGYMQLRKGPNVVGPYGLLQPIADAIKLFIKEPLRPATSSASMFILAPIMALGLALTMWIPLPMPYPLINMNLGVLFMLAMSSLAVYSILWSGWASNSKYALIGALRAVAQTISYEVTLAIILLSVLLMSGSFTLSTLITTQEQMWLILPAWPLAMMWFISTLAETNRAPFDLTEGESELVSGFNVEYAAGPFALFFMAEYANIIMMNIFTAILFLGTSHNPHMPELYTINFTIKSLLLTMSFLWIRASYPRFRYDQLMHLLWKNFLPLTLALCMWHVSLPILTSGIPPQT
NADH-ubiquinone oxidoreductase (mitochondrial complex I), sequence (P42026 38-216): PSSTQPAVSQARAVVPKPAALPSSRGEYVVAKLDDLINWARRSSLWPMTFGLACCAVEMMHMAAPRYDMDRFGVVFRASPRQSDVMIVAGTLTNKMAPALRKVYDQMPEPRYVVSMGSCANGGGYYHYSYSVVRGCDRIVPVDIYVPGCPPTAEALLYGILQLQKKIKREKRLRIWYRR
NADH-ubiquinone oxidoreductase (mitochondrial complex I), sequence (P17694 34-463): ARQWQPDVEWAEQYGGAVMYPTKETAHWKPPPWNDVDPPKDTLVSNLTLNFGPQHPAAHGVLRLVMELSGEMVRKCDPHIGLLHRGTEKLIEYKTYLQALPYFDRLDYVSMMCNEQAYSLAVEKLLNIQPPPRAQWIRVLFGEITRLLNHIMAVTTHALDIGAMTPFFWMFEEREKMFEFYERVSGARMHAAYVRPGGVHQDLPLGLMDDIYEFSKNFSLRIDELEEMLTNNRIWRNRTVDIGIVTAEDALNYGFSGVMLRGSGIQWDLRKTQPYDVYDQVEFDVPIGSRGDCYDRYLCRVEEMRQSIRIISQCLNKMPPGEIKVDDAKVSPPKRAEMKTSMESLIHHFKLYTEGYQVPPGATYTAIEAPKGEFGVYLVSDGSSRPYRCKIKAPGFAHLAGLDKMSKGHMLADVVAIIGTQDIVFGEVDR

[5] = Stability of purified compound; format: physicochemical
[6] = test system: MCF-7 human breast carcinoma cells; experiment: Lactate assay; format: cell-based; settings: MCF-7 cells, 3 h, varying concentrations
Method in brief: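 MCF-7 cells seeded at 2 × 10^5 per well and grown 24 h (about 50% confluence). Wells rinsed with pre-warmed Krebs-Ringer buffer, then exposed for 3 h to test compound in buffer against buffer-only controls. Supernatant lactate measured as absorbance change at 363 nm and converted using extinction coefficient 9.1 mM−1 cm−1. Three determinations per point; experiments repeated at least three times.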

NADH fumarate reductase = settings: cited from earlier work
[7] = biological target: NADH oxidase (complexes I, III and IV) (Bos taurus, UniProt P03887+P17694+P42026); experiment: NADH oxidase activity in bovine heart submitochondrial particles; format: biochemical; settings: bovine heart SMP
NADH oxidase (complexes I, III and IV), sequence (P03887 whole entry): as the sequence (P03887 whole entry) above
NADH oxidase (complexes I, III and IV), sequence (P42026 38-216): as the sequence (P42026 38-216) above
NADH oxidase (complexes I, III and IV), sequence (P17694 34-463): as the sequence (P17694 34-463) above

SMILES: CCCCCCCCC(C)(O)CCc1oc(=O)c(C)c(O)c1C (racemic) [Compound 12, (rac)-6-[3-Hydroxy-3-methylundecyl]-3,5-dimethyl-4-hydroxypyran-2-one]
- IC50 [1]: > 31 µM
- IC50 [2]: > 31 µM

SMILES: CCCCCCCCC(C)(O)CCc1oc(C)c(C)c(=O)c1C (racemic) [Compound 18, (rac)-2-[3-Hydroxy-3-methylundecyl]-3,5,6-trimethyl-4H-pyran-4-one]
- Cytotoxicity (in words) [3]: no cytotoxicity

SMILES: CCCCCCCCC(C)(O)CCc1[nH]c(=O)c(C)c(O)c1C (racemic) [Compound 21, (rac)-6-[3-Hydroxy-3-methylundecyl]-3,5-dimethyl-4-hydroxypyridin-2-one]
- Potency relative to 12 as inhibitor of NADH-ubiquinone oxidoreductase [4]: more than 10 fold
- Stability after purification by preparative thin layer chromatography [5]: rather unstable

SMILES: CCCCCCCCCC(O)Cc1oc(OC)c(C)c(=O)c1C (stereo not shown) [Compound 1, 2-(2-Hydroxyundecyl)-6-methoxy-3,5-dimethyl-4H-pyran-4-one]
- Stimulation of lactate production (in words) [6]: strongly stimulated
- Inhibitory activity toward NADH fumarate reductase (in words) (NADH fumarate reductase): strong inhibitory activity

SMILES: CCCCCCCC[C@@](C)(O)CCc1oc(=O)c(C)c(O)c1C [Compound 13, (R)-6-[3-Hydroxy-3-methylundecyl]-3,5-dimethyl-4-hydroxypyran-2-one]
- IC50 [1]: > 31 µM
- IC50 [2]: > 31 µM

SMILES: CCCCCCCC[C@](C)(O)CCc1oc(=O)c(C)c(O)c1C [Compound 14, (S)-6-[3-Hydroxy-3-methylundecyl]-3,5-dimethyl-4-hydroxypyran-2-one]
- Stimulation of lactate production (in words) [6]: weakly stimulated
- IC50 [1]: > 31 µM
- IC50 [2]: > 31 µM

SMILES: CCCCCCCC[C@](C)(O)CCc1oc(OC)c(C)c(=O)c1C [Compound 17, (S)-2-[3-Hydroxy-3-methylundecyl]-6-methoxy-3,5-dimethyl-4H-pyran-4-one]
- Stimulation of lactate production (in words) [6]: strongly stimulated

SMILES: CCCCC(O)Cc1oc(OC)c(C)c(=O)c1C (stereo not shown) [Compound 22, 2-(2-Hydroxyhexyl)-6-methoxy-3,5-dimethyl-4H-pyran-4-one]
- Inhibition of mitochondrial respiratory chain function (in words) [7]: did not inhibit; also recorded: no inhibitory activity
- Stimulation of lactate production (in words) [6]: weakly stimulated

SMILES: COc1oc(CC(O)CCCCCOc2ccc(-c3ccccc3)cc2)c(C)c(=O)c1C (stereo not shown) [Compound 30, 2-[2-Hydroxy-7-(4-phenyl)phenoxyheptyl]-6-methoxy-3,5-dimethyl-4H-pyran-4-one]
- Stimulation of lactate production (in words) [6]: strongly stimulated
